LEDGF integ inh – blocks HIV-1 LEDGF/p75-dependent DNA integration; AID 743269; inhibition, % at 3.7 µM; 370,000 compounds, 0.64% hits; TR-FRET IN-LEDGF/p75 DNA integration, Eu/Cy5;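 active = inhibition above the screen-wide mean plus 3 SD, cut at about 13% in these data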;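 also: signal is the Cy5 over europium emission ratio at 671 and 618 nm; 0% = plate median of compound wells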
UHRF1 MBD2 ctr – human UHRF1 methylated DNA binding inhibitors. Q96T88. UHRF1 binding to methylated oligo, TR-FRET. inhibition, % at 4.4 µM. 370,000 compounds, 0.75% hits. AID 687016; in the data active = inhibition above about 21%;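 also: UHRF1 SRA domain binding a hemimethylated CpG hairpin DNA probe; 0% = median of test compound wells and 100% = reference inhibitor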
MBD2 DNA inh – MBD2-methylated oligo binding inhibition; inhibition, % at 4.4 µM; Q9UBB5; 370,000 compounds, 0.31% hits; TR-FRET, MBD2 binding to methylated oligonucleotide; in the data active = inhibition above about 13%
TDP2 absorb – TDP2 (human) inhibition, absorbance primary screen | recombinant TDP2, T5PNP hydrolysis, p-nitrophenol absorbance 415 nm | inhibition, % at 12.8 µM | 370,000 compounds, 0.34% hits | AID 720702;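 active = inhibition above the mean of all tested compounds plus 3 SD, set per campaign, cut at about 25% in these data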;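 also: 0% = DMSO with enzyme and 100% = buffer with substrate but no TDP2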
Target sequence (O95551 whole entry, looked up): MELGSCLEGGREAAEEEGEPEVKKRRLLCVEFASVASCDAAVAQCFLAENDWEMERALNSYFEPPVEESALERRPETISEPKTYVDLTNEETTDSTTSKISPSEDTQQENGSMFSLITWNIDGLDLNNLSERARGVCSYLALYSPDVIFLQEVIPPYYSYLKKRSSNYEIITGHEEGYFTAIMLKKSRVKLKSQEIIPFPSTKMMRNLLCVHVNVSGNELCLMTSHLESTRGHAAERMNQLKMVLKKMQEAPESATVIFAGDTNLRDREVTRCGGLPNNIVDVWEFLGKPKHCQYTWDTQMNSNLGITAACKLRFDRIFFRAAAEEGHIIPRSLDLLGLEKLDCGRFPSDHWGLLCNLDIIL
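System – recombinant human TDP2 · Amount – 120 nM TDP2 per well · Buffer or medium – Mg2+-containing Tris-HCl buffer, pH 7.5 · Reagent – T5PNP substrate, 5 mM · Dosing – 12.8 µM single point, 1% DMSO · Incubation – 2 h at 37 °C · Measured by – epi absorbance · Read-out basis – percent inhibition · Benchmarks – high control without enzyme, low control DMSO plus TDP2 · Repeats – singlicate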
TDP2 confirm – human TDP2 inhibition, confirmation; shares compounds with TDP2 absorb; recombinant human TDP2, absorbance read-out; inhibition, % at 12.8 µM; 1,100 compounds, 22% hits; AID 743263; in the data active = inhibition above about 25%;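 also: 0% = vehicle with enzyme and 100% = no enzyme buffer only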
IN multimer up – activates HIV-1 integrase multimerization in LEDGF counter-screen | activation, % at 7.7 µM | 2,000 compounds, 17% hits | shares compounds with LEDGF integ inh | TR-FRET HIV-1 integrase multimerization, biochemical | AID 1053131; in the data active = activation above about 8.9%
TR-FRET interf – counter-screen for LEDGF/p75 integration inhibitors: TR-FRET optical interference; 2,000 tested, under 10 active; inhibition, % at 7.7 µM; shares compounds with LEDGF integ inh; TR-FRET optical interference counterscreen, HIV-1 IN multimerization;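 active = inhibition above the mean over all tested compounds plus 3 SD, which no compound reached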;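 also: 0% = integrase with antibodies and DMSO and 100% = antibodies without integrase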
IN-LEDGF confirm – LEDGF/p75-dependent HIV-1 integration inhibition, confirmation. shares compounds with LEDGF integ inh. TR-FRET LEDGF/p75-dependent HIV-1 integration, biochemical. inhibition, % at 3.7 µM. 2,000 compounds, 36% hits. AID 1053136; in the data active = inhibition above about 14%
Starred values were filed as active, the others as inactive. The list is not random: actives were taken first. Their share in the collection is about 1.6%.

Screening O=C1NC(=O)N(c2ccccc2)C(=O)/C1=C\C=C\c1ccccc1 returned LEDGF integ inh 0, UHRF1 MBD2 ctr 5, MBD2 DNA inh 7 and TDP2 absorb 2.
`COc1cc2c(cc1O)[C@@H]1Cc3ccc(OC)c(O)c3CN1CC2` gave LEDGF integ inh 38*, UHRF1 MBD2 ctr 6, MBD2 DNA inh -2, TDP2 absorb 54*, TDP2 confirm 38*, IN multimer up 6, TR-FRET interf -20 and IN-LEDGF confirm 44*.
Screening COc1ccccc1CN1CCN(C(=O)COc2cccc(C)c2)CC1 returned LEDGF integ inh 4, UHRF1 MBD2 ctr 1, MBD2 DNA inh -2 and TDP2 absorb -9.
Screening C=CCn1c(O)c(C=Nc2ccc(N(CC)CC)cc2)c(=O)[nH]c1=O returned LEDGF integ inh 30*, UHRF1 MBD2 ctr 1, MBD2 DNA inh -2, TDP2 absorb 15, IN multimer up 2, TR-FRET interf -9 and IN-LEDGF confirm -1.
`COc1ccccc1CN1CCN(C(=O)COc2ccc3ccccc3c2)CC1` gave LEDGF integ inh 1, UHRF1 MBD2 ctr -2, MBD2 DNA inh 3, TDP2 absorb 25* and TDP2 confirm 6.
COC(=O)C1C(c2ccccc2)CC2CCC1N2C (stereo not given) was read as LEDGF integ inh 3, UHRF1 MBD2 ctr -2, MBD2 DNA inh 1 and TDP2 absorb 9.
Screening Cc1cc(O)c2c(c1)C(=O)[C@@]13C(=C2O)C(=O)[C@H]2C(O)[C@@H]1[C@H]1C(O)[C@@H]3C(=O)C3=C(O)c4c(O)cc(C)cc4C(=O)[C@@]312 (stereo not given in full) returned LEDGF integ inh 8, UHRF1 MBD2 ctr 11, MBD2 DNA inh 5 and TDP2 absorb -2.
For COC(=O)[C@H]1C[C@@]2(C)c3ccccc3N[C@H]2N1 the results were LEDGF integ inh 5, UHRF1 MBD2 ctr 9, MBD2 DNA inh 6 and TDP2 absorb -11.
`CCC(C)NC(=O)c1c(N)n(CCCOC)c2nc3ccccc3nc12` (stereo not given) gave LEDGF integ inh 39*, UHRF1 MBD2 ctr 10, MBD2 DNA inh 13, TDP2 absorb 67*, TDP2 confirm 17, IN multimer up 8, TR-FRET interf -25 and IN-LEDGF confirm 14*.
`COc1ccc(C(SCC(NC(=O)OCc2ccccc2)C(=O)O)c2ccc(OC)cc2)cc1` (stereo not given) gave LEDGF integ inh -3, UHRF1 MBD2 ctr 0, MBD2 DNA inh -3 and TDP2 absorb -3.
Screening O=C1NC(=O)N(Cc2ccc(F)cc2)C(=O)/C1=C\C=C\c1ccco1 returned LEDGF integ inh 30*, UHRF1 MBD2 ctr 5, MBD2 DNA inh -4, TDP2 absorb 2, IN multimer up 3, TR-FRET interf -11 and IN-LEDGF confirm 20*.
COCCCn1c(N)c(C(=O)Nc2sc3c(c2C(=O)OC)CCCC3)c2nc3ccccc3nc21 was read as LEDGF integ inh 11, UHRF1 MBD2 ctr 4, MBD2 DNA inh 2, TDP2 absorb 35* and TDP2 confirm 4.
`CC(=O)N1Cc2cnnn2-c2ccccc2C1(C)C#N` (stereo not given) gave LEDGF integ inh -2, UHRF1 MBD2 ctr 3, MBD2 DNA inh 0 and TDP2 absorb 3.
For CCCCn1c(NC(=O)c2ccc(Br)o2)c(C(=O)OCC)c2nc3ccccc3nc21 the results were LEDGF integ inh 17*, UHRF1 MBD2 ctr 4, MBD2 DNA inh -4, TDP2 absorb 65*, TDP2 confirm 73*, IN multimer up -1, TR-FRET interf 3 and IN-LEDGF confirm 69*.
`O=[N+]([O-])c1ccccc1CNCCc1c[nH]c2ccccc12` gave LEDGF integ inh 1, UHRF1 MBD2 ctr 1, MBD2 DNA inh 1, TDP2 absorb 25* and TDP2 confirm 6.
Screening COCCCn1c(N)c(C(=O)NCc2ccco2)c2nc3ccccc3nc21 returned LEDGF integ inh 33*, UHRF1 MBD2 ctr 16, MBD2 DNA inh 13, TDP2 absorb 92*, TDP2 confirm 15, IN multimer up -4, TR-FRET interf 16 and IN-LEDGF confirm 52*.
O=P(C(Cl)Cl)(N1CCOCC1)N1CCOCC1 was read as LEDGF integ inh 1, UHRF1 MBD2 ctr -3, MBD2 DNA inh 3, TDP2 absorb 30* and TDP2 confirm 4.
For CCC(C)NC(=O)c1c(N)n(CC2CCCO2)c2nc3ccccc3nc12 (stereo not given) the results were LEDGF integ inh 19*, UHRF1 MBD2 ctr 12, MBD2 DNA inh 4, TDP2 absorb 62*, TDP2 confirm -1, IN multimer up 0, TR-FRET interf 1 and IN-LEDGF confirm -1.
For Cc1cc(/C=C2/C(=O)NC(=O)N(C)C2=O)c(C)n1-c1ccccc1 the results were LEDGF integ inh -3, UHRF1 MBD2 ctr -1, MBD2 DNA inh -2 and TDP2 absorb 5.
For O=C1NC(=O)N(Cc2ccccc2)C(=O)/C1=C\c1ccco1 the results were LEDGF integ inh 6, UHRF1 MBD2 ctr 1, MBD2 DNA inh -4 and TDP2 absorb 12.
CC(C)(C)OC(=O)c1c(N)n(Cc2ccco2)c2nc3ccccc3nc12 was read as LEDGF integ inh 35*, UHRF1 MBD2 ctr 10, MBD2 DNA inh -7, TDP2 absorb 67*, TDP2 confirm -4, IN multimer up 2, TR-FRET interf -5 and IN-LEDGF confirm -5.
CN1C(=O)C(=Cc2ccccc2Oc2ccc(Cl)c(F)c2)C(=O)N(C)C1=O was read as LEDGF integ inh 4, UHRF1 MBD2 ctr -2, MBD2 DNA inh -4, TDP2 absorb 25* and TDP2 confirm 7.
`CC(C)(C)n1nnnc1C1CN=C(c2ccccc2)c2ccccc2N1` (stereo not given) gave LEDGF integ inh -2, UHRF1 MBD2 ctr -1, MBD2 DNA inh 1 and TDP2 absorb 0.
For N#Cc1ccc2nc(-c3ccc(CN4CCC(n5nnc6ccccc65)CC4)cc3)c(-c3ccccc3)nc2c1 the results were LEDGF integ inh -5, UHRF1 MBD2 ctr 1, MBD2 DNA inh 5 and TDP2 absorb 6.
`CCOC(=O)CC[C@@H]1CC[C@]2(CCCN(Cc3ccncc3)C2)O1` gave LEDGF integ inh 2, UHRF1 MBD2 ctr 1, MBD2 DNA inh -6 and TDP2 absorb 5.
`CCCCn1c(NS(=O)(=O)c2ccccc2)c(C(=O)OCC)c2nc3ccccc3nc21` gave LEDGF integ inh 31*, UHRF1 MBD2 ctr 12, MBD2 DNA inh 7, TDP2 absorb 88*, TDP2 confirm 83*, IN multimer up 0, TR-FRET interf -1 and IN-LEDGF confirm 66*.

Screening data: PubChem BioAssay, The Scripps Research Institute Molecular Screening Center
